26 compounds from ChEMBL document CHEMBL1125742, “(2S)-1-(arylacetyl)-2-(aminomethyl)piperidine derivatives: novel, highly selective kappa opioid analgesics” (J Med Chem, 1991) can be followed below.

For assay [1], the system named is Mus musculus. Description: Antinociceptive activity in mouse tail flick test following s.c. administration. The format is functional. The essentials: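 Mouse tail flick test, D'Amour and Smith procedure as modified by Ling et al., with compound given subcutaneously. ED50 in mg/kg with 95% confidence limits, derived by Finney probit analysis.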
For assay [2], the target named is T1, Mu-type opioid receptor (Cavia porcellus, UniProt P97266). In words: Compound was evaluated for its binding affinity against Opioid receptor mu 1 subtype in guinea pig brain (minus cerebellum) using [3H]-DAGO as radioligand. It is filed as tissue-based. The essentials: (§1)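 μ sites in fresh guinea pig brain homogenate (minus cerebellum) were labelled with [3H]DAGO for 40 min at 25 °C. Samples were filtered on GF/C, washed with ice-cold Tris buffer, and bound radioactivity counted. Nonspecific binding was set with 10^-6 M naloxone. Ki by Cheng–Prusoff, as the mean of triplicate curves (n = 3 experiments).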
T1 sequence (P97266 whole entry): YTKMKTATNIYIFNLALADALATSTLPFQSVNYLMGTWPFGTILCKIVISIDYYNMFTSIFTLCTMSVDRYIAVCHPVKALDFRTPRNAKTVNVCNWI

Assay [3] addresses T2, Kappa-type opioid receptor (Cavia porcellus, UniProt P41144). In words: Compound was evaluated for its binding affinity against Opioid receptor kappa 1 subtype in guinea pig brain (minus cerebellum). using [3H]U-69593 as radioligand. The format is tissue-based. The gist of the method: (§2)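 Fresh guinea pig brain homogenate (cerebellum removed) incubated with κ-selective [3H]U-69593 and competitor for 50 min at 25 °C. Samples were filtered on GF/C, washed and counted by liquid scintillation. Nonspecific binding was set with 10^-6 M naloxone. Ki from Cheng–Prusoff, as the mean of triplicate concentration–response curves (n = 3 experiments).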

In assay [4] the target is T2, Kappa-type opioid receptor. In words: Displacement of [3H]U-69593 from kappa opioid receptors in guine pig brain (minus cerebellum). It is filed as tissue-based. In general terms: In a radioligand displacement assay an active substance lowers the binding of a labelled ligand.
Assay [5] concerns the target T1, Mu-type opioid receptor. Description: Displacement of [3H]DAGO from mu opioid receptors in guinea pig brain (minus cerebellum). It is filed as tissue-based. The gist of the method:
as §1

Assay [6] relates to Mus musculus. Description: Compound was evaluated for its antinociceptive activity in the mouse tail flick (MTF) test following subcutaneous administration of 10 mg/kg. The format is functional. The gist of the method:
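Mouse tail flick test, D'Amour and Smith procedure as modified by Ling et al. A single 10 mg/kg subcutaneous dose was given and the result recorded as % protection.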

For assay [7], the target named is T2, Kappa-type opioid receptor. In words: Compound was evaluated for its binding affinity against Opioid receptor kappa 1 subtype in guinea pig brain (minus cerebellum) using [3H]U-69593 as radioligand. It is filed as tissue-based. The gist of the method:
as §2

Assay [8] concerns Mus musculus. Description: Compound was evaluated for its antinociceptive activity in the mouse tail flick (MTF) test following peroral administration. The format is functional. The settings on record: po. The gist of the method: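 Mouse tail flick test, D'Amour and Smith procedure as modified by Ling et al., with oral (po) dosing. ED50 in mg/kg with 95% confidence limits, derived by Finney probit analysis.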

For assay [9], the target named is T1, Mu-type opioid receptor. In words: Compound was evaluated for its binding affinity against opioid receptor mu subtype in guinea pig brain (minus cerebellum) using [3H]DAGO as radioligand. The format is tissue-based. The essentials: as §1
[10] abbreviates: Mus musculus, Tail, sc, read-out: ED50.

T2 sequence (P41144 whole entry): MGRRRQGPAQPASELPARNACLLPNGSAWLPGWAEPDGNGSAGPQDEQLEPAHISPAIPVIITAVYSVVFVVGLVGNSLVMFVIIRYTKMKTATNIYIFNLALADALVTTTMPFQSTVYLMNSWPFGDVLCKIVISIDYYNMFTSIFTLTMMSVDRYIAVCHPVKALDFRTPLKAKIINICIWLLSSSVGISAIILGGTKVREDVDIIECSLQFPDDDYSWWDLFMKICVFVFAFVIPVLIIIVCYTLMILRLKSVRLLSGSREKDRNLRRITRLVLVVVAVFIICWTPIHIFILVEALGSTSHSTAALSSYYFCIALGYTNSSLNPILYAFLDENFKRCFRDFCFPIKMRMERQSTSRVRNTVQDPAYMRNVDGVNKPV

In general, ED50 refers to the dose that gives a 50% effect, or the effect in half of the subjects. The Ki is the equilibrium dissociation constant of an inhibitor or competing ligand from its target. A higher Ki goes with lower affinity. As for `O=C(Cc1ccc(Cl)c(Cl)c1)N1CCCCC1CN1CCCC1` (configuration not stated), in the assay with Mus musculus [1] (setting [10]), the ED50 is 0.09 mg/kg. In addition, the results for the Ki (on Mu-type opioid receptor [2]; in assay [3]) were 1860 nM and 0.53 nM, respectively.
Take `O=C(Cc1cccc(C(F)(F)F)c1)N1CCCCC1CN1CCCC1` (configuration not stated): the median effective dose (ED50) in the assay with Mus musculus [1] (setting [10]) was 0.38 mg/kg. Also, the Ki in assay [4] is 1.07 nM; on Mu-type opioid receptor [5] it was above 10000 nM.
On to `O=C(Cc1ccc(Cl)cc1)N1CCCCC1CN1CCCC1` (configuration not stated), for which the ED50 with Mus musculus [1] (setting [10]) came out at 0.84 mg/kg. Further, the Ki in [4] is 1.68 nM; on Mu-type opioid receptor [5], 5910 nM.
Take `O=C(Cc1ccc(F)cc1)N1CCCCC1CN1CCCC1` (configuration not stated): the ED50 in the assay with Mus musculus [1] (setting [10]) was found to be 9.22 mg/kg. Further, the values for the inhibition constant Ki (in [4]; at Mu-type opioid receptor [5]) were 15.4 nM and above 10000 nM, respectively.
`O=C(Cc1ccc(O)cc1)N1CCCCC1CN1CCCC1` (configuration not stated) gave a Protection in the assay with Mus musculus [6] of 0%. Further, the Ki in assay [4] is 194 nM; at Mu-type opioid receptor [5], above 10000 nM.
Consider `O=C(Cc1ccc(Br)cc1)N1CCCCC1CN1CCCC1` (configuration not stated), for which the ED50 in the assay on Mus musculus [1] (setting [10]) was found to be 0.46 mg/kg. Further, the Ki in assay [4] was 0.84 nM; at Mu-type opioid receptor [5] it was 2980 nM.
On to `O=C(Cc1cccc([N+](=O)[O-])c1)N1CCCCC1CN1CCCC1` (configuration not stated), for which the ED50 in the assay on Mus musculus [1] (setting [10]) amounted to 0.86 mg/kg.
`O=C(Cc1ccc(C2CCCCC2)cc1)N1CCCCC1CN1CCCC1` (configuration not stated) gave a Protection in the assay on Mus musculus [6] of 0%. Moreover, the Ki was 827 nM in assay [4] and 974 nM at Mu-type opioid receptor [5].
In the case of `O=C(Cc1ccc(Cl)c(Cl)c1)N1CCCCC1CN1CCCCC1` (configuration not stated), in the assay with Mus musculus [1] (setting [10]), the ED50 came to 0.19 mg/kg. Moreover, the Ki came to 4810 nM on Mu-type opioid receptor [2] and 0.48 nM in [7].
In the case of `CN(C)C[C@@H]1CCCCN1C(=O)Cc1ccc(Cl)c(Cl)c1`, the ED50 with Mus musculus [1] (setting [10]) was 0.87 mg/kg. For the same compound, the Ki in assay [4] was 0.7 nM; on Mu-type opioid receptor [5] it was 2160 nM.
For the compound `O=C(Cc1ccc(Cl)c(Cl)c1)N1CCCC[C@@H]1CN1CCCC1`, in the assay with Mus musculus [1] (setting [10]), the ED50 was determined as 17.5 mg/kg. For the same compound, the Ki in [4] was determined as 15.4 nM; at Mu-type opioid receptor [5], 7110 nM.
`CC(C)(C)c1ccc(CC(=O)N2CCCCC2CN2CCCC2)cc1` (configuration not stated): the ED50 in the assay on Mus musculus [1] (setting [10]) stood at 1 mg/kg.
On to `Cc1ccc(CC(=O)N2CCCCC2CN2CCCC2)cc1` (configuration not stated), for which, in the assay on Mus musculus [1] (setting [10]), the ED50 worked out at 3.88 mg/kg. The inhibition constant (Ki) in assay [4] was 3.84 nM; on Mu-type opioid receptor [5] it was above 10000 nM.
As for `CN(C)CC1CCCCN1C(=O)Cc1ccc(Cl)c(Cl)c1` (configuration not stated), in the assay on Mus musculus [1] (setting [10]), the ED50 amounted to 0.92 mg/kg. Moreover, the Ki on Mu-type opioid receptor [2] was determined as 3050 nM; in assay [7] it was 1.36 nM.
Turning to `O=C(Cc1ccc([N+](=O)[O-])cc1)N1CCCCC1CN1CCCC1` (configuration not stated), the ED50 in the assay on Mus musculus [1] (setting [10]) was determined as 0.49 mg/kg.
As to `CCN(CC)CC1CCCCN1C(=O)Cc1ccc(Cl)c(Cl)c1` (configuration not stated), in the assay on Mus musculus [1] (setting [10]), the ED50 stood at 0.77 mg/kg. The results for the Ki (in [4]; at Mu-type opioid receptor [5]) were 1.28 nM and 5000 nM, respectively.
Turning to `Cc1ccc(CC(=O)N2CCCCC2CN2CCCC2)cc1C` (configuration not stated), the ED50 in the assay with Mus musculus [1] (setting [10]) was found to be 2.89 mg/kg. Further, the Ki was determined as 1.83 nM in [4] and 5310 nM at Mu-type opioid receptor [5].
`O=C(Cc1ccccc1C(F)(F)F)N1CCCCC1CN1CCCC1` (configuration not stated): the Protection with Mus musculus [6] stood at 60%. Besides, the figures for the inhibition constant (Ki) (in [4]; at Mu-type opioid receptor [5]) were 8.54 nM and above 10000 nM, respectively.
`O=C(Cc1ccc(Cl)c(Cl)c1)N1CCCC[C@H]1CN1CCCC1`: the ED50 was 0.89 mg/kg in the assay on Mus musculus [8] and 0.05 mg/kg in the assay with Mus musculus [1] (setting [10]). Besides, the inhibition constant Ki in assay [4] was 0.24 nM; at Mu-type opioid receptor [5] it was 1560 nM.
In turn, `O=C(Cc1ccc(C(F)(F)F)cc1)N1CCCCC1CN1CCCC1` (stereo in doubt; 20) had an ED50 in the assay on Mus musculus [1] of 0.2 mg/kg. Further, the figures for the Ki (in assay [4]; at Mu-type opioid receptor [5]) were 0.78 nM and 3520 nM, respectively.
Regarding `O=C(Cc1ccc(C(F)(F)F)cc1)N1CCCCC1CN1CCCC1` (stereo in doubt; 21), the ED50 with Mus musculus [8] is 1.17 mg/kg; in the assay on Mus musculus [1] (setting [10]), 0.11 mg/kg. Further, the Ki in assay [4] amounted to 0.57 nM; at Mu-type opioid receptor [5] it was 2340 nM.
Consider `CC(C1CCCCN1C(=O)Cc1ccc(Cl)c(Cl)c1)N(C)C` (stereo in doubt; 37), for which the ED50 with Mus musculus [1] (setting [10]) was 0.38 mg/kg. For the same compound, the values for the Ki (in assay [4]; at Mu-type opioid receptor [5]) were 0.6 nM and 762 nM, respectively.
In the assay on Mus musculus [6], `CC(C1CCCCN1C(=O)Cc1ccc(Cl)c(Cl)c1)N(C)C` (stereo in doubt; 38) yielded a Protection of 0%. Moreover, the Ki in assay [4] was 1000 nM; on Mu-type opioid receptor [9] it was above 10000 nM.
Consider `CN1CCCC1C1CCCCN1C(=O)Cc1ccc(Cl)c(Cl)c1` (stereo in doubt; 41), for which the ED50 in the assay on Mus musculus [1] (setting [10]) stood at 0.4 mg/kg. Also, the inhibition constant (Ki) in [4] stood at 0.33 nM; at Mu-type opioid receptor [5], 464 nM.
`CN1CCCC1C1CCCCN1C(=O)Cc1ccc(Cl)c(Cl)c1` (stereo in doubt; 42) returned a Protection with Mus musculus [6] of 40%. Moreover, the Ki in assay [4] was 11.7 nM; at Mu-type opioid receptor [5], 864 nM.
Regarding `CN1CC[C@]23c4c5ccc(O)c4O[C@H]2[C@@H](O)C=C[C@H]3[C@H]1C5` [MORPHINE], the ED50 in the assay on Mus musculus [1] (setting [10]) was found to be 2.8 mg/kg.
